Assay outcomes (PubChem)
This is a sample that favours compounds with a hit; in the whole collection about 3.5% have one here.
FGF22 binding = binders of recombinant human FGF22 by thermal shift; 340,000 tested, 1.5% active; activity (Tm shift, normalised), % at 9.99 µM; SYPRO orange fluorescence; percent of sucrose octasulfate shift, DMSO zero; Q9HCT0;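 active = mean Tm shift, scaled 0 neutral to 100 positive control, at about 1.3% or above, every replicate too, limit read from the data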
Target sequence (Q9HCT0 whole entry, looked up): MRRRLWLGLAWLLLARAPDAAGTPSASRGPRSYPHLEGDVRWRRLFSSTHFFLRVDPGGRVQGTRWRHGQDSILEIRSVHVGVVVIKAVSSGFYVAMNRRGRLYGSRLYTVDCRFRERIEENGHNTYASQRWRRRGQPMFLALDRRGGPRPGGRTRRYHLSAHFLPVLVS
rRNA inh HTS = inhibitors of bacterial rRNA selective over humanized ribosomes; GFP signal change (wild-type ribosome), % (test concentration not listed); E. coli WT GFP vs humanized-ribosome RFP mutants, fluorescence, 24 h; stronger effect = lower value; DMSO median 0, no signal -100; 350,000 tested, 1.6% active; AID 720706;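 active = significant combined selectivity score with lowered wild-type GFP, culture density cut under 30%, mutant RFP and density less affected; inactive = any of these conditions unmet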
ERAP1 HTS inh = inhibitors of human ERAP1 aminopeptidase. AID 652197. 340,000 tested, 0.15% active. recombinant ERAP1, Leu-AMC fluorescence, 60 min. inhibition, % at 10.7 µM. Q9NZ08;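 active = mean replicate inhibition of at least 30%, or all replicates individually reaching that 30% level; inactive = mean below 30% and not every replicate reaching it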;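 also: 0% = neutral control wells and 100% = L-leucinethiol positive control wells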
HIV Env fusion = inhibitors of HIV Env-mediated cell fusion; AID 651610; HeLa-JRFL Env/CEM21 cell fusion, luciferase; inhibition, % at 12.3 µM; 360,000 tested, 1.1% active;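 active = mean replicate inhibition score of at least 50 and every replicate individually at or above 50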;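 also: 0% = plate neutral controls and 100% = maraviroc near 300 nM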
Cneo AK release = Cryptococcus neoformans lysis via adenylate kinase release. 360,000 tested, 0.2% active. lysis activity, % at 15 µM. AID 651654. C. neoformans lysis, adenylate kinase release luminescence, 4 h; normalised: neutral wells 0, clomiphene wells 100;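 active = mean lysis activity across replicates of at least 80%, whatever share of replicates individually reach that level; inactive = mean lysis activity below 80%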
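Assay system: Cryptococcus neoformans yeast cells / Dosing: single-point compound dose / Timing: 4 h at 37 °C static, read 1 h later / Measured by: luminescence of released adenylate kinase using an AK detection reagent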
PGC1a acetyl inh = modulators of PGC1a acetylation. AID 651687. 350,000 tested, 0.17% active. U2OS PGC1a acetylation, AlphaScreen anti-acetyl-lysine; with virally co-expressed GCN5 acetyltransferase. inhibition, % at 15.6 µM;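 active = every replicate shows inhibition of at least 40%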;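 also: 0% = neutral control wells and 100% = positive control wells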
The depositor's hits bear a star; i = inactive; ? = inconclusive; . = no result shown; [ ] = another dose, or the depositor's remark.

SMILES | FGF22 binding | rRNA inh HTS | ERAP1 HTS inh | HIV Env fusion | Cneo AK release | PGC1a acetyl inh
COc1ccc(CC(=O)O/N=C(\N)Cc2ccc(OC)cc2)cc1 | . | . | . | 1 | -1 | 9
CCOC(=O)N1CCN(C(=O)c2ccccc2N(C)S(C)(=O)=O)CC1 | . | 3 | 0 | -27 | 2 | 5
N=c1c2c(-c3ccccc3)c(-c3ccccc3)n(Cc3ccco3)c2ncn1CCO | . | . | 3 | . | 2 | -8
Cc1ccsc1C(C(=O)NC(C)(C)C)N(Cc1ccco1)C(=O)c1csnn1 (stereo not given) | 0 | 0 | -3 | 27 | 1 | 7
CCN(CC)c1ccc(/C=N/NC(=O)c2cccc(S(=O)(=O)N3CCOCC3)c2)c(O)c1 | 43* | -30 | 2 | 15 | 0 | 19
COc1ccc2nc(/N=C\N(C)C)sc2c1 | . | . | . | i | -1 | -1
Cc1cc(OCCCCOc2ccc(S(N)(=O)=O)c(C)c2)ccc1S(N)(=O)=O | 0 | -19* | -9 | 0 | 1 | 13
CC1=NN(c2cccc(C(=O)O)c2)C(=O)/C1=C\C=C/c1ccccc1 | 43* | 21 | 10 | -188 | . | -14
CN(Cc1ccc(Cl)cc1Cl)C(=O)c1cccc(S(=O)(=O)N2CCN(c3ccccc3)CC2)c1 | -1 | 3 | 1 | 90* | 1 | .
Cc1ccc(S(=O)(=O)Nc2ccc3c(c2)C(=O)N([C@@H](C)CO)C[C@@H](C)[C@H](CN(C)S(=O)(=O)c2cn(C)cn2)OCCCC[C@H](C)O3)cc1 | 0 | -3 | -4 | -48[16.7 µM] | -1 | 7
COc1cc(C(=O)c2ccccc2Cl)c([N+](=O)[O-])cc1OC | 44* | 2 | -3 | 8 | -1 | .
CN(CC(=O)Nc1ccc(Cl)cc1)C(=O)c1ccc(NS(=O)(=O)c2ccc3[nH]c(=O)[nH]c3c2)cc1 | 0 | -3 | 2 | . | 2 | .
Cc1ccc(S(=O)(=O)N2CC(=NN=C(N)N)C2)cc1 | 0 | 7 | -6 | 2 | 2 | .
C[C@@H]1CN([C@H](C)CO)C(=O)c2cc(NS(=O)(=O)c3ccc(Cl)cc3)ccc2O[C@@H](C)CCCCO[C@H]1CN(C)C(=O)Nc1ccc(C(F)(F)F)cc1 | -1 | -2 | 0 | 55*[16.7 µM] | -2 | 8
Cc1cccc(OCc2n(CC(=O)OC3CC(C)CCC3C(C)C)c3ccccc3[n+]2C)c1 (stereo not given) | . | . | . | . | . | -38
CCN(C(=O)CSc1nc2cc(Cl)ccc2c(=O)n1Cc1ccco1)C1CCS(=O)(=O)C1 (stereo not given) | 44* | 7 | -8 | 11 | . | -5
CCS(=O)(=O)c1ccc2oc(SCC(=O)NCCc3ccc(OC)cc3)nc2c1 | 0 | -21 | 1 | -2 | . | .
CC(C)CCN1CCN(CC(c2ccccc2)c2ccccc2)CC1CCO (stereo not given) | 43* | -4 | -3 | -26 | -8 | -2
Cc1ccc(C[n+]2ccccc2)cc1 | -1 | -13 | 0 | 7 | 2 | 1
COc1ccc(NC(=O)Nc2ccc3c(c2)C(=O)N([C@@H](C)CO)C[C@@H](C)[C@H](CN(C)C(=O)Nc2ccc(C(F)(F)F)cc2)OCCCC[C@@H](C)O3)cc1 | 1.2* | -2 | -6 | 35[16.7 µM] | -1 | -14
C[C@H]1CN([C@@H](C)CO)S(=O)(=O)c2ccc(C3=CCCCC3)cc2O[C@@H]1CN(C)C(=O)CN(C)C | 1 | 2 | -9 | 3[16.7 µM] | 2 | -21
COc1ccc2nc3n(c(=O)c2c1)-c1cc(Cl)ccc1C(=O)NC3Cc1ccccc1 (stereo not given) | 0 | 4 | 1 | -2 | . | .
CNC(=O)NC(=O)COC(=O)c1cccc(S(=O)(=O)N2CC3(C)CC2CC(C)(C)C3)c1 (stereo not given) | 0 | 0 | 1 | 5 | . | .
C[C@@H]1CN([C@@H](C)CO)S(=O)(=O)c2ccc(-c3ccc(F)cc3)cc2O[C@H]1CN(C)C(=O)C1CCCCC1 | 0 | -7 | 2 | 67*[16.7 µM] | 0 | ?
N#Cc1cccc(NC(=O)CSc2nnc(-c3n[nH]c4ccccc34)o2)c1 | 1.9* | 15 | 0 | -25 | . | 1
SMILES | FGF22 binding | rRNA inh HTS | ERAP1 HTS inh | HIV Env fusion | Cneo AK release | PGC1a acetyl inh
O=C(NCCCN1CCCC1=O)c1cccc(S(=O)(=O)Nc2ccc(F)cc2)c1 | 0 | . | 1 | . | -2 | 0
CCN(CC)C(=O)COc1ccc2oc(-c3ccco3)cc(=O)c2c1 | 44* | -3 | -3 | -11 | . | .
CO[C@@H]1CN(C)C(=O)c2cc(NS(=O)(=O)c3cccc(Cl)c3)ccc2OC[C@H](C)NC[C@@H]1C | 0 | -3 | 1 | -5[16.7 µM] | 3 | -10
Cc1nn(-c2ccccc2)nc1C(=O)Nc1nnc(C(F)(F)F)s1 | 1 | -32* | 0 | 13 | 8 | 1
Cc1ccc(NC(=O)Nc2ccc3c(c2)N(C)C(=O)CS3)cc1C | 1 | -13* | 1 | -47 | -3 | -3
CCN(CC)S(=O)(=O)c1cccc(NC(=O)c2ccc(-n3nc(C)cc3C)cc2)c1 | . | . | . | 67* | 0 | .
Cc1ccc(Cn2ccc(NC(=O)c3nn(C)cc3[N+](=O)[O-])n2)cc1 | 0 | -2 | 4 | . | 0 | -145
CCN1[C@H](C(=O)NC2Cc3ccccc3C2)[C@@H](CO)[C@@H]2Cn3c(ccc(C4=CCCCC4)c3=O)[C@@H]21 | . | -9 | 0 | . | 0 | .
C=CCn1c(SCCNC(C)=O)nc2cc(-c3ccccc3)sc2c1=O | 0 | 5 | 0 | -32 | -1 | .
COc1cccc(C(C2=C(O)CC(C)(C)CC2=O)C2C(=O)CC(C)(C)CC2=O)c1 (stereo not given) | 0 | -4 | 0 | 32 | 12 | -5
CCCCN=C1NN=C(c2ccc3c(c2)OCCO3)CS1 | 0 | -8 | 6 | -20 | . | -6
CCCc1cc(=O)[nH]c(SCc2ccc(F)cc2)n1 | 0 | 1 | -4 | -12 | . | 1
N#Cc1cccn1-c1nccs1 | 43* | 13 | 4 | -143 | . | 2
O=C(CCn1nnc2ccccc21)N/N=C\Cc1ccccc1 | 43* | . | -4 | -42 | . | .
Cc1ccc(C)c(NC(=O)CSc2nnc(-c3ccccc3)n2N)c1 | . | . | . | . | 0 | 11
O=C(O)c1cccc2c1C(=O)c1ccccc1-2 | 0 | 1 | -3 | 30 | . | -5
COc1ccc(NC(=O)Nc2ccc3c(c2)C(=O)N([C@H](C)CO)C[C@H](C)[C@@H](CN(C)C(=O)c2ccccc2)OCCCC[C@H](C)O3)cc1 | 0 | -3 | -2 | -50[16.7 µM] | 1 | -2
COC(CNC(=O)CN1C(=O)COc2ccc(S(=O)(=O)N3CCOCC3)cc21)OC | 0 | 11 | 0 | -5 | -2 | 0
CCn1c(SCC(=O)NC2CCCCC2)nc2ccccc2c1=O | 1 | 16 | 55* | 26 | -6 | 0
COc1ccc(C(=O)C2CCN(C(=S)NCCc3ccc(OC)c(OC)c3)CC2)cc1 | 0 | -25* | -6 | 26 | . | -6
Fc1ccc(NC(=S)NNc2ncc(C(F)(F)F)cc2Cl)c(F)c1 | 0 | -55 | -5 | 70* | . | 0
CCN(C(=O)c1cnc(OC)cc1C(F)(F)F)c1ccc(Cl)cc1 | 0 | . | 1 | -16 | -2 | -29
CN1C(=O)C(CC(=O)NCCc2ccccc2)N(NC(=O)c2cccc(F)c2)C1=S (stereo not given) | 0 | -16* | 0 | 14 | 1 | .
CCCCSc1nnc(C)c(=O)[nH]1 | 0 | 4 | 4 | . | -3 | -1
